Test results reported in ChEMBL document CHEMBL1127039, “Nonpeptide angiotensin II antagonists derived from 4H-1,2,4-triazoles and 3H-imidazo[1,2-b][1,2,4]triazoles” (J Med Chem, 1993).
Blank lines part the entries; values can stand above or below the molecule they belong to. Calls of active or inactive are those of the source. The rule behind the calls is not given here.

Columns and labels:
[1] = biological target: T1, Type-1 angiotensin II receptor (Oryctolagus cuniculus, UniProt P34976); assay: Displacement of [125I]-Sar1-Ile8-A II at the rabbit aorta angiotensin II receptor, type 1; type: tissue-based
T1 sequence (P34976 whole entry): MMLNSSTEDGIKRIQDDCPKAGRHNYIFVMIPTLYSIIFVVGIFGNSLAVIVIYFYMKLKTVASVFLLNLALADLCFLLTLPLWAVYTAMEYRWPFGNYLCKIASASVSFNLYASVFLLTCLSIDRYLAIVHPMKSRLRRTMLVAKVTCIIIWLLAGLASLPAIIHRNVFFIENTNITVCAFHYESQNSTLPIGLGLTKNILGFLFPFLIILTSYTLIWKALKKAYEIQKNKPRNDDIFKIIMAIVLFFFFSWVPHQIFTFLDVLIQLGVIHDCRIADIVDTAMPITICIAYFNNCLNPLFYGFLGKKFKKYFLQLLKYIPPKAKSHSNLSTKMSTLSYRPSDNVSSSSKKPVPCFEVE
How it was run: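 Rabbit aorta membranes in 50 mM Tris-HCl pH 7.4, 5 mM MgCl2, 0.2 mg/mL bacitracin; 0.2% BSA only in original version. Nonspecific binding with 1 μM unlabeled Sar1Ile8-AII. Filtration, gamma counting. Duplicate tubes, five concentrations; IC50 from nonlinear regression of displacement curves, sometimes averaged over separate assays.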

Rattus norvegicus [2] = assay: Time from onset of action until significant (i.e., >= 30%) inhibition of pressor response no longer observed (1 mg/Kg intravenous route).; type: functional
How it was run: (§1)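 Same conscious-rat AII challenge protocol: AII 0.1 μg/kg iv boluses repeated after iv or po dosing, ΔMAP recorded. Duration is the time from onset until inhibition falls below 30% and stays below 30% for two further AII challenges. Averaged over at least two rats.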

Rattus norvegicus [3] = assay: Peak inhibition of A II pressor response in conscious normotensive rats after intravenous administration of 1 mg/Kg of drug (2 animals treated); type: functional
How it was run: (§2)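 Male Sprague-Dawley rats (300–400 g) catheterized under methohexital, recovered overnight, conscious. Compound given iv (saline or NaHCO3/saline/water vehicle) or po, with food withheld for oral dosing. AII 0.1 μg/kg iv bolus given at -45, -30 and -15 min, then at 5–60 min and every 30 min afterwards. Peak percent inhibition of the AII ΔMAP response, averaged over at least two rats.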

Rattus norvegicus [4] = assay: Time from onset of action until significant (i.e., >= 30%) inhibition of pressor response no longer observed (3 mg/kg peroral route); type: functional; how it was run: as §1
Rattus norvegicus [5] = assay: Peak inhibition of A II pressor response in conscious normotensive rats after peroral administration of 3 mg/kg of drug (4 animals treated); type: functional; conditions: route oral; how it was run: as §2
Rattus norvegicus [6] = assay: Time from onset of action until significant (i.e., >= 30%) inhibition of pressor response no longer observed (0.3 mg/kg intravenous route); type: functional; how it was run: as §1
Rattus norvegicus [7] = assay: Peak inhibition of A II pressor response in conscious normotensive rats after peroral administration of 0.3 mg/kg of drug (2 animals treated); type: functional; conditions: route oral; how it was run: as §2
Rattus norvegicus [8] = organism: Rattus norvegicus; assay: In vitro antagonistic activity by displacement of [125I]-Sar1-Ile8-A II at the rat adrenal cortical […] AT1 receptor; type: functional
Rattus norvegicus [9] = assay: Time from onset of action until significant (i.e., >= 30%) inhibition of pressor response no longer observed (0.3 mg/kg peroral route).; type: functional; how it was run: as §1
Rattus norvegicus [10] = assay: Peak inhibition of A II pressor response in conscious normotensive rats after intravenous administration of 0.3 mg/kg of drug (4 animals treated); type: functional; how it was run: as §2
Rattus norvegicus [11] = assay: Peak inhibition of A II pressor response in conscious normotensive rats after peroral administration of 3 mg/kg of drug (results shown for 3 out of 4 animals); type: functional; conditions: route oral; how it was run: as §2
Rattus norvegicus [12] = assay: Peak inhibition of A II pressor response in conscious normotensive rats after intravenous administration of 0.3 mg/kg of drug (2 animals treated); type: functional; how it was run: as §2
Rattus norvegicus [13] = assay: Time from onset of action until significant (i.e., >= 30%) inhibition of pressor response no longer observed (0.3 mg/kg peroral route); Not active; type: functional, organism-based; how it was run: as §1
Rattus norvegicus [14] = assay: Peak inhibition of A II pressor response in conscious normotensive rats after peroral administration of 1 mg/kg of drug (2 animals treated); type: functional; conditions: route oral; how it was run: as §2
Rattus norvegicus [15] = assay: Time from onset of action until significant (i.e., >= 30%) inhibition of pressor response no longer observed (1 mg/kg peroral route); type: functional; how it was run: as §1
Rattus norvegicus [16] = assay: Time from onset of action until significant (i.e., >= 30%) inhibition of pressor response no longer observed (30 mg/kg peroral route).; type: functional; how it was run: as §1
Rattus norvegicus [17] = assay: Peak inhibition of A II pressor response in conscious normotensive rats after peroral administration of 30 mg/kg of drug; type: functional; conditions: route oral; how it was run: as §2
Rattus norvegicus [18] = assay: Peak inhibition of A II pressor response in conscious normotensive rats after intravenous administration of 3 mg/kg of drug (4 animals treated); type: functional; how it was run: as §2
Rattus norvegicus [19] = assay: Time from onset of action until significant (i.e., >= 30%) inhibition of pressor response no longer observed (3 mg/kg intravenous route); type: functional; how it was run: as §1
Rattus norvegicus [20] = assay: Time from onset of action until significant (i.e., >= 30%) inhibition of pressor response no longer observed (10 mg/kg intravenous route).; type: functional; how it was run: as §1
Rattus norvegicus [21] = assay: Peak inhibition of A II pressor response in conscious normotensive rats after intravenous administration of 10 mg/kg of drug (3 animals treated); type: functional; how it was run: as §2
Rattus norvegicus [22] = assay: Time from onset of action until significant (i.e., >= 30%) inhibition of pressor response no longer observed (0.3 mg/kg peroral route)); Not active; type: functional, organism-based; how it was run: as §1
Rattus norvegicus [23] = assay: Peak inhibition of A II pressor response in conscious normotensive rats after peroral administration of 0.3 mg/kg of drug (2 animals treated); Not active; type: functional, organism-based; parameters: dose 0.3 mg/kg; how it was run: as §2
Rattus norvegicus [24] = assay: Peak inhibition of A II pressor response in conscious normotensive rats after intravenous administration of 1 mg/kg of drug (2 animals treated); type: functional; how it was run: as §2
Rattus norvegicus [25] = assay: Time from onset of action until significant (i.e., >= 30%) inhibition of pressor response no longer observed (1 mg/kg intravenous route); type: functional; how it was run: as §1
Rattus norvegicus [26] = assay: Peak inhibition of A II pressor response in conscious normotensive rats after intravenous administration of 3 mg/kg of drug (2 animals treated); type: functional; how it was run: as §2
Rattus norvegicus [27] = assay: Peak inhibition of A II pressor response in conscious normotensive rats after peroral administration of 3 mg/kg of drug (3 animals treated); type: functional; conditions: route oral; how it was run: as §2
Rattus norvegicus [28] = assay: Time from onset of action until significant (i.e., >= 30%) inhibition of pressor response no longer observed (3 mg/kg intravenous route).; type: functional; how it was run: as §1

Compound: CCCCc1nc(Cl)c(C(=O)O)n1Cc1ccc(-c2ccccc2-c2nn[nH]n2)cc1 [CARBOXYLIC ACID METABOLITE]
inhibition in vivo at 1 mg/kg (Rattus norvegicus [14]): 72%
Duration (Rattus norvegicus [6]): >29 h
inhibition in vivo at 0.3 mg/kg (Rattus norvegicus [7]): 63%
Duration (Rattus norvegicus [15]): >7 h
Duration (Rattus norvegicus [9]): 2.8 h
inhibition in vivo at 0.3 mg/kg (Rattus norvegicus [12]): 100%

Compound: CCCCc1nnc(SCc2ccccc2)n1Cc1ccc(NC(=O)c2ccccc2C(=O)O)cc1
Duration (Rattus norvegicus [16]): 0.4 h
IC50 [1]: 15 nM
inhibition in vivo at 30 mg/kg (Rattus norvegicus [17]): 33%

Compound: CCCCc1nnc(SCC(=O)OC)n1Cc1ccc(-c2ccccc2C(=O)O)cc1
Duration (Rattus norvegicus [20]): 0.9 h
IC50 [1]: 540 nM
inhibition in vivo at 10 mg/kg (Rattus norvegicus [21]): 93%

Compound: CCCCc1nnc(SCc2ccccc2C(=O)O)n1Cc1ccc(NC(=O)c2ccccc2C(=O)O)cc1
Duration (Rattus norvegicus [22]): inactive
Duration (Rattus norvegicus [6]): 0.9 h
inhibition (Rattus norvegicus [23]): inactive
inhibition in vivo at 1 mg/kg (Rattus norvegicus [24]): 100%
Duration (Rattus norvegicus [25]): 1.4 h
IC50 [1]: 3.3 nM
inhibition in vivo at 0.3 mg/kg (Rattus norvegicus [10]): 74%

Compound: CCCCc1nnc(SCc2ccc(Cl)cc2)n1Cc1ccc(-c2ccccc2-c2nn[nH]n2)cc1
inhibition in vivo at 3 mg/kg (Rattus norvegicus [26]): 62%
Duration (Rattus norvegicus [4]): 1.5 h
inhibition in vivo at 3 mg/kg (Rattus norvegicus [27]): 50%
Duration (Rattus norvegicus [28]): 1 h

Further lines, with some results ahead:

IC50 [1]: 11 nM
Compound: CCCCc1nnc([S+]([O-])Cc2ccc(Cl)cc2)n1Cc1ccc(-c2ccccc2-c2nn[nH]n2)cc1 (stereo not drawn)
Duration (Rattus norvegicus [2]): 0.1 h
Inhibition (Rattus norvegicus [3]): 42%

IC50 (Rattus norvegicus [8]): 19 nM
Compound: CCCCc1nc(Cl)c(CO)n1Cc1ccc(-c2ccccc2-c2nnn[nH]2)cc1 [LOSARTAN]
Duration (Rattus norvegicus [4]): >4.5 h
inhibition in vivo at 3 mg/kg (Rattus norvegicus [5]): 94%
Duration (Rattus norvegicus [6]): 5.5 h
inhibition in vivo at 0.3 mg/kg (Rattus norvegicus [7]): 36%
Duration (Rattus norvegicus [9]): >3.5 h
inhibition in vivo at 0.3 mg/kg (Rattus norvegicus [10]): 52%

IC50 [1]: 1.5 nM
Compound: CCCCc1nnc(SCc2ccccc2C(=O)O)n1Cc1ccc(-c2ccccc2-c2nn[nH]n2)cc1
Duration (Rattus norvegicus [4]): >6 h
Duration (Rattus norvegicus [6]): 5.5 h
inhibition in vivo at 3 mg/kg (Rattus norvegicus [11]): 54%
inhibition in vivo at 0.3 mg/kg (Rattus norvegicus [7]): 0%
inhibition in vivo at 0.3 mg/kg (Rattus norvegicus [12]): 100%
Duration (Rattus norvegicus [13]): inactive

IC50 [1]: 6.6 nM
Compound: CCCCc1nnc(SCc2ccc([N+](=O)[O-])cc2)n1Cc1ccc(-c2ccccc2-c2nn[nH]n2)cc1
inhibition in vivo at 3 mg/kg (Rattus norvegicus [18]): 65%
Duration (Rattus norvegicus [19]): 1.4 h
